An excerpt weighted towards active compounds, which were near 3.1% of everything screened.
IMP-1 inh: IMP-1 metallo-beta-lactamase inhibitors, primary screen, biochemical, epi-absorbance readout, Pseudomonas aeruginosa enzyme; metallo-beta-lactamase IMP-1 (Pseudomonas aeruginosa); purified IMP-1, nitrocefin hydrolysis, epi-absorbance fluorescence; inhibition, % at 5.6 µM; 290,000 compounds, 0.45% hits; AID 1556, 2009;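 active = inhibition above the mean plus 3 SD of all compounds in the same screening run, cut at about 4.5% in these data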;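 also: 0% = IMP-1 with DMSO and 100% = DMSO wells lacking enzyme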
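Test system: recombinant IMP-1 enzyme, purified / Medium: HEPES buffer pH 7.1 with ZnSO4 and Brij 35 / Doses: single dose, 5.6 µM / Times: 25 °C, 15 min preincubation, 25 min reaction / Detection: Epi-absorbance via hydrolysed-nitrocefin quenching of white-plate fluorescence, 480/530 nm, EDTA stop / Evaluation: percent inhibition from optical density relative to buffer-blank wells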
VIM-2 inhibitor: VIM-2 metallo-beta-lactamase inhibitors, primary screen, biochemical, epi-absorbance readout, Pseudomonas aeruginosa enzyme; purified VIM-2, nitrocefin hydrolysis, epi-absorbance fluorescence; 290,000 compounds, 0.89% hits; inhibition, % at 5.6 µM;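 active = inhibition above the mean of all tested compounds plus 3 SD, cutoff set per screening run, cut at about 7.5% in these data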;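 also: red hydrolysis product quenches plate fluorescence so inhibitors raise well fluorescence; 0% = enzyme with DMSO and 100% = DMSO without enzyme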
core dimer inh: inhibitors of HCV core protein dimerization, primary screen, biochemical, TR-FRET, high-throughput | TR-FRET GST/Flag-core106 dimerization, 1536-well | inhibition, % at 5 µM | 300,000 compounds, 0.33% hits | AID 1899, 2009;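 active = inhibition above the mean of all tested compounds plus 3 SD, set per screening campaign, cut at about 45% in these data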
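Assay system: tagged HCV core106 pair (GST and Flag); medium: KF-containing HEPES buffer, pH 7.45, DTT, CHAPS, BSA; also added: Eu donor and XL665 acceptor anti-tag antibodies; dosing: 5 µM single dose; timing: compound-protein-antibody incubation 4 h at 22.5 °C; signal: TR-FRET 671 and 617 nm emission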
PHOSPHO1 block: PubChem AID 1565; Phosphoethanolamine/phosphocholine phosphatase (Homo sapiens), Q8TCT1; recombinant PHOSPHO1, absorbance phosphatase assay; inhibition, % at 13.3 µM; 290,000 compounds, 1.1% hits; in the data active = inhibition above about 60%
Target sequence (Q8TCT1 whole entry, looked up): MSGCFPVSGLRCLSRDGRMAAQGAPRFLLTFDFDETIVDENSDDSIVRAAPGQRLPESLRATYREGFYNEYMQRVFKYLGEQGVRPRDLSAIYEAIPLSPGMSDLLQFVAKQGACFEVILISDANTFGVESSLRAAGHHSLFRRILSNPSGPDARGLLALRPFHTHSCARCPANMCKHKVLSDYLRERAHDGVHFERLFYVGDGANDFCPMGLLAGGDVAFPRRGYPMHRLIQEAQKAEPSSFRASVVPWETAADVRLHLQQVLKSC
SUMO HTRF inh: inhibitors of in vitro SUMOylation cascade, primary screen, biochemical, HTRF, uHTS; AID 2006, 2009; SUMO-conjugating enzyme UBC9 (Homo sapiens), P63279; inhibition, % at 35 µM; 290,000 compounds, 0.36% hits; HTRF SUMOylation assay, SAE1/SAE2 + UBC9; in the data active = inhibition above about 50%, passing the limit was not always enough
Target sequence (P63279 whole entry, looked up): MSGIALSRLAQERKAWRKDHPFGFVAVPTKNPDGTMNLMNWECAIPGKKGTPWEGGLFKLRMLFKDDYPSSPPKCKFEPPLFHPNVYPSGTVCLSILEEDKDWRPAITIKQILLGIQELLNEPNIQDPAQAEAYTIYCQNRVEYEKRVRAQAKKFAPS
HCV NS3 hel inh: inhibitors of HCV NS3 helicase, primary screen, biochemical, Cy5 molecular beacon fluorescence; NS3 helicase DNA unwinding; inhibition, % at 10.9 µM; 290,000 compounds, 0.56% hits;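 active = inhibition above the mean of all tested compounds plus 3 SD, set per campaign, cut at about 35% in these data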;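 also: 0% = DMSO wells and 100% = thioflavine S control wells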
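assay system = NS3 helicase fragment of HCV | buffer or medium = MOPS pH 6.5, MgCl2, DTT, Tween20, BSA | timing = 60 min unwinding reaction at 25 °C after ATP addition | signal = Cy5 beacon fluorescence read at start and 1 h | read-out basis = % inhibition of unwinding | control set = low DMSO, high thioflavine S at 110 µM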
Active calls of the source: *; · = no result given.

SMILES | IMP-1 inh | VIM-2 inhibitor | core dimer inh | PHOSPHO1 block | SUMO HTRF inh | HCV NS3 hel inh
Cc1ccc(NC(=O)C2CCN(S(=O)(=O)c3ccc4c(c3)NC(=O)C(C)S4)CC2)c(Cl)c1 (stereo unspecified) | -3 | -3 | 23 | 44 | -18 | -15
CN(c1ccccc1)S(=O)(=O)c1cccc(NC(=O)C2CC(=O)N(Cc3ccccc3)C2)c1 (stereo unspecified) | -1 | 2 | 5 | 14 | -9 | -20
COc1ccc(Nc2nc(-c3ccncc3)nc3ccccc23)cc1 | -2 | 11* | 1 | 27 | 17 | -5
COC(=O)C1=NN(c2ccc(C)cc2)C2(S1)SC(C(C)=O)=C(C)N2c1ccccc1 (stereo unspecified) | -4 | 0 | 1 | 64* | -2 | 3
COc1cc([N+](=O)[O-])ccc1-c1ccc(/C=N/NC(=O)c2ccccc2O)o1 | -4 | -4 | · | 8 | 38 | 2
C[C@@H](CSc1ccccc1)CN1CC[C@H](NC(=O)OCc2ccccc2)CCC1=O | -5 | -2 | -4 | -98 | 1 | -40
CC1(C)[C@H]2CC=C(CN3CCC(N4CCC(C(=O)N5CCCC5)CC4)CC3)[C@@H]1C2 | -2 | -1 | -4 | 41 | -12 | -12
O=C(NCc1ccc(F)cc1)C1CCN(S(=O)(=O)c2ccc(Br)s2)CC1 | -4 | -2 | 5 | 32 | 5 | -5
C=CCn1c(SCc2nc3ccccc3[nH]2)nnc1-c1ccncc1 | -5 | -3 | -5 | 14 | 23 | 7
O=C1OCCC1Sc1nc2cc(Cl)ccc2n1Cc1ccccc1 (stereo unspecified) | -4 | -5 | 11 | 89* | 24 | -9
Cc1onc(-c2ccccc2)c1C(=O)N(Cc1ccccc1)C(C)C | -1 | -1 | 8 | 25 | 11 | -9
COC(=O)c1ccccc1NC(=O)CN1C(=O)C2CCCN2c2ncc(Cl)cc21 (stereo unspecified) | -2 | -2 | 50* | -22 | -6 | -4
O=C(CCNC(=O)c1ccc(Br)cc1)NCC1COc2ccccc2O1 (stereo unspecified) | -2 | -1 | -12 | 57 | 2 | 8
Cn1cnnc1SCC(=O)c1cc2ccccc2o1 | -1 | -4 | 11 | -6 | -6 | -5
CC(C)CC(=O)NC(=S)Nc1cccc(NC(=O)c2ccccc2Cl)c1 | 0 | -1 | 2 | 19 | -3 | -4
CC1(C)CC(NS(=O)(=O)c2ccc(S(N)(=O)=O)cc2)CC(C)(C)N1 | -4 | -4 | -1 | 14 | 6 | 7
O=C(Nc1cccc2c1C(=O)NC2=O)c1cccc(N2C(=O)CCC2=O)c1 | 8.8* | 1 | -1 | 34 | 9 | 5
CCCN(CCC)CCNC(=O)c1cc2c(=O)n(C)c3ccccc3c2n1C | -4 | 22* | -3 | 14 | 10 | 1
Nn1c(Cc2cccc3ccccc23)nnc1SCc1ccc(Cl)c(Cl)c1 | -1 | -4 | -1 | 30 | -50 | -16
Cn1c(SCC(=O)NCc2cccs2)nnc1-c1ccncc1 | -3 | -2 | -10 | 69* | -1 | 0
O=C(CSc1ncccc1-c1nc2ccccc2[nH]1)NCc1ccco1 | -2 | -3 | 6 | 61* | 13 | 12
CCC(CO)NCc1ccccc1OC(C)C (stereo unspecified) | -3 | -1 | 3 | 24 | 10 | -7
Cc1cc2oc(=O)c(CC(=O)NCCCN(C)C)c(C)c2c2occ(C(C)(C)C)c12 | 1 | 8.9* | -9 | -11 | 17 | -41
CC1C(=O)NN=C1C(=O)N/N=C\c1ccc(O)cc1O (stereo unspecified) | -4 | -2 | -9 | -15 | 89* | 1
C/C(=C\c1ccccc1)CN1CCN(C(C)C)C(CCO)C1 (stereo unspecified) | -4 | -2 | -2 | 14 | 15 | 2
SMILES | IMP-1 inh | VIM-2 inhibitor | core dimer inh | PHOSPHO1 block | SUMO HTRF inh | HCV NS3 hel inh
CC(=O)C1C(c2ccc(F)cc2)c2c(noc2C)CC1(C)O (stereo unspecified) | 0 | 0 | -2 | 24 | 37 | 3
CN(C)Cc1ccccc1COc1ccccc1 | -1 | -1 | -10 | -18 | 0 | -4
COc1ccc2cc(C(c3nnnn3C3CCCC3)N3CCc4ccccc4C3)c(=O)[nH]c2c1 (stereo unspecified) | -3 | 0 | 1 | 98* | 33 | -5
Cc1cccc(C)c1NC(=S)NCc1ccncc1 | -3 | -3 | -1 | 25 | -7 | -4
COc1ccc(NS(=O)(=O)c2cc(-c3nnnn3C)ccc2OC)cc1 | -3 | -2 | -1 | 66* | 21 | -1
Cc1cc(NS(=O)(=O)c2c(C(=O)N3CCOCC3)c(C)n(C)c2C)ccc1Br | -3 | -5 | 6 | 28 | 12 | -5
CN(C)NC(=S)NC1CC2CCC1C2 (stereo unspecified) | -4 | -2 | 0 | 32 | 16 | 3
COC(=O)c1ccccc1OCC(=O)NC1CCCCC1 | -3 | -1 | -3 | -8 | 6 | 1
S=C(NN=C1CCCCCC1)Nc1ccc(Cl)cc1 | -5 | -6 | 1 | 85* | 5 | 2
Cc1c(OCC(=O)N[C@H](C(=O)O)c2ccccc2)ccc2c3c(c(=O)oc12)CCCC3 | -5 | 12* | 1 | 23 | 28 | 2
CCNC(=O)NC(=O)COC(=O)c1ccccc1SCC(=O)NC(=O)NCC | 4 | 11* | -25 | 45 | 23 | 6
COc1ccc(OCc2cc(C(=O)N(C)C3CCOCC3)no2)c2ccccc12 | -4 | -1 | 7 | 62* | 2 | -16
COc1ccc(CCNC(=O)c2cc3c(=O)n4ccccc4nc3n(CCCN3CCOCC3)c2=N)cc1 | -4 | 10* | 10 | 28 | 10 | -17
CSc1nncc(/C(C)=N\Nc2ccccc2C)n1 | -4 | -6 | -3 | 95* | 24 | 1
COc1ccc(-c2c(C)sc(NC(=O)c3ccnn3C)c2C#N)cc1 | -2 | -1 | 71* | -6 | 10 | 11
CC(C)(C)Sc1ccccc1S(=O)(=O)C(C)(C)C | -3 | -2 | 1 | 19 | 2 | 2
CC1CC(C)CN(CC(=O)N2CCOCC2)C1 (stereo unspecified) | -2 | -3 | -2 | 15 | 6 | 5

Assay outcomes from PubChem BioAssay.
